Compound activity deposited in PubChem by several laboratories.
Only some compounds are listed: those with a hit (about 3.5% of all), similar ones and a draw of the others.
ERa coact pot: enhances coactivator binding to human estrogen receptor alpha | AID 639 | coactivator binding (% of control), % at 25.6 µM | P03372 | TR-FRET ERalpha-LBD/SRC-Cy5 coactivator binding, 2 h; 100 = basal binding, no effect | 86,000 tested, 1.3% active; in the data active = activity above about 200%;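 note: binding measured in presence of low estradiol as agonist stimulus; 0% = peptide alone without receptor and 100% = receptor with peptide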
ERa coact inh: blocks coactivator binding to human estrogen receptor alpha | inhibition, % at 25.6 µM | TR-FRET ER-alpha LBD / SRC-1 peptide, estradiol-bound | 86,000 tested, 1.7% active; in the data active = inhibition above about 50%;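 note: 0% = receptor plus peptide control and 100% = peptide only without receptor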
sEH activator: soluble epoxide hydrolase (human) activation. P34913. activation, % at 2 µM. AID 717. purified human sEH enzymatic activity, activator screen. 91,000 tested, 0.04% active; in the data active = activation above about 37%
ERb SRC1 inh: ER-beta (human) coactivator binding inhibition | Q92731 | TR-FRET ER-beta LBD / SRC1-Cy5 peptide binding; receptor agonist-loaded with 1 µM estradiol | inhibition, % at 25.6 µM | 86,000 tested, 1.3% active;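 active = compounds whose percent inhibition of the receptor-coactivator binding signal exceeds about 50% in the single-dose screen, limit read from the data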;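 note: 0% = receptor plus peptide wells without compound and 100% = peptide-only wells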
Target sequence (Q92731 whole entry, looked up, the tested form may be a part): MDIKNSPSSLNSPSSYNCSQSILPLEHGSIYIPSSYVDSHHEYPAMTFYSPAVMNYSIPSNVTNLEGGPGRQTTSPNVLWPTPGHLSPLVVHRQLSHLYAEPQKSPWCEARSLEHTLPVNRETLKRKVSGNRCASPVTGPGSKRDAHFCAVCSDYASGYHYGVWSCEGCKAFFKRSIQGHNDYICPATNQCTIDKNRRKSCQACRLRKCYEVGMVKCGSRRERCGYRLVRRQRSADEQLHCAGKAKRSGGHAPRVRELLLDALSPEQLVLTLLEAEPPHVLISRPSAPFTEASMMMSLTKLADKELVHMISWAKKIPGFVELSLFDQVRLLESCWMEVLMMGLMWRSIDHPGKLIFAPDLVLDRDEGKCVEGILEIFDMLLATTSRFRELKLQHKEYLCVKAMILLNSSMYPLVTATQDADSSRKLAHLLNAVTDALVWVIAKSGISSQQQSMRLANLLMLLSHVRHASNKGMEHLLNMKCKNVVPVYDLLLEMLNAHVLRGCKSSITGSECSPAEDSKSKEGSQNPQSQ
HIV Rev-RRE inh: disrupts HIV-1 Rev binding to RRE RNA | P05866 | Rev peptide-RRE RNA binding, FRET | inhibition, % at 8 µM | 97,000 tested, 0.79% active | AID 704;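 active = inhibition above the screen-wide mean plus 3 SD, cut at about 35% in these data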;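 note: 0% = median DMSO wells and 100% = median Neomycin B control wells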
Target sequence (P05866 whole entry, looked up): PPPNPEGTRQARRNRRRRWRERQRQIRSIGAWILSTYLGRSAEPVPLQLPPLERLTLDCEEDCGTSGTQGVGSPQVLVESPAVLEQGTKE
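Assay system: Rev peptide and RRE RNA, both fluorescently labelled; times: 5 min preincubation and 15 min binding, 25 °C; detection: FRET, ex 480 nm, em 540 and 671 nm; read-out basis: % inhibition from 671/540 nm acceptor-to-donor ratio, scaled between controls; benchmarks: DMSO low control, neomycin B high control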
sEH inh: blocks human soluble epoxide hydrolase activity; P34913; recombinant human sEH enzymatic activity assay; inhibition, % at 2 µM; 91,000 tested, 0.34% active; AID 707; in the data active = inhibition above about 80%
* = called active by the depositor; . = not tested or not shown; [ ] = remark or other dose.

SMILES	ERa coact pot	ERa coact inh	sEH activator	ERb SRC1 inh	HIV Rev-RRE inh	sEH inh
COc1ccc(-c2nn3c(-c4ccccc4)nnc3s2)cc1	202.8*[fluorescence artefact?]	-2.1	4.9	-6.3	-1.6	-4.8
CC(C)c1ccc(NC(=O)N2CCC(c3nc4ccccc4o3)CC2)cc1	115.1	3.2	-96.2	-1.5	7.0	96.2*
Cc1cc(C(F)(F)F)c2sc(N)nc2n1	108.3	-7.2	-5.8	3.5	13.3	7.4
COc1cccc2cc(C(=O)Nc3cccnc3N3CCOCC3)c(=O)oc12	289.3*	-18.1	-2.1	0.9	2.5	3.3
Cc1nc2ccccc2n1CCC(=O)O	81.5	-5.6	-16.2	-2.6	8.9	14.2
COC(=O)C1=C(N)n2c(s/c(=C\c3cccnc3)c2=O)=C(C(=O)OC)C1c1cccnc1 (configuration not stated)	79.6	-4.0	-2.0	2.1	10.3	4.0
Cn1c(Cn2c(=O)sc3ccccc32)nnc1SCC(=O)Nc1ccccc1F	119.0	-0.7	.	-5.5	.	.
CCc1c(C)nc(SCC(N)=O)c(C#N)c1C	107.7	10.3	9.8	-27.1	6.8	-8.8
Cc1c(C(=O)Nc2ccc3c(c2)OCCO3)sc2nc(-c3ccccc3)cn12	100.1	-24.1	-5.2	-22.6	0.3	5.8
O=C(Nc1ccc(Cl)cn1)c1ccc2ccccc2n1	98.8	2.7	0.5	-9.6	3.9	-0.8
O=C(Oc1ccc(-c2cnc3ccccc3n2)cc1)c1ccc(Br)o1	489.3*	35.1	-6.8	22.9	12.8	9.7
CCC(=O)N1CCc2cc(S(=O)(=O)NC(CC(C)C)C(=O)N3CCc4ccccc43)ccc21 (configuration not stated)	100.2	4.0	.	-9.3	.	.
CCC(C)(C)n1nnnc1C(c1cc2ccc(OC)cc2[nH]c1=O)N1CCN(C2CCCCC2)CC1 (configuration not stated)	92.9	-3.3	4.1	-2.3	9.8	-6.6
O=C(Nc1cccc(C(F)(F)F)c1)C1CCCN(S(=O)(=O)c2cnc[nH]2)C1 (configuration not stated)	111.2	-3.2	-52.0	-12.6	0.3	51.5
Nc1c(-c2ccc(Cl)cc2)nnn1-c1ccccc1	109.3	-4.3	-1.3	1.3	5.0	2.6
CC1CCN(C(=O)C2c3ccccc3C(=O)N3CCc4ccccc4C23)CC1 (configuration not stated)	623.0*[fluorescence artefact?]	-1.3	5.8	-3.9	3.4	-9.3
CCOC(=O)c1sc(N)c(C#N)c1COC(=O)CNC(=O)c1cc(OC)c(OC)c(OC)c1	.	.	-14.4	.	53.3*	16.4
Cc1cc(=O)oc2cc(OCC(=O)NCc3ccncc3)ccc12	101.7	6.5	-12.8	-10.7	3.6	13.3
Nc1ccc(Nc2nc(-c3ccncc3)cs2)cc1	56.6	22.9	-6.8	5.9	0.4	8.9
CCCC/C(O)=C1\C(=O)CC(C)(C)CC1=Nc1ccc(OC)cc1	87.7	6.2	-2.3	6.9	2.1	5.7
Cc1ccc2c(CC(=O)Nc3ccc(N4CCN(C)CC4)cc3C)coc2c1	93.8	19.2	.	21.4	.	.
CN(C)c1ccc(C=Nc2ccccc2C(N)=O)cc1	111.0	-4.0	-10.3	9.0	-1.5	8.2
O=C1CC(/C=C/c2ccco2)=Nc2ccccc2N1	80.3	58.5*	13.2	43.6	40.6*	-12.6
Cc1nc2ccccc2n2c(O)c(CC(=O)O)cc12	55.1	40.9	.	58.4*[fluorescence artefact?]	.	.
COc1cc(/C=C2\SC(c3ccc(C)cc3)=NC2=O)ccc1O	.	.	1.2	.	77.0*[fluorescence artefact?]	-2.3
SMILES	ERa coact pot	ERa coact inh	sEH activator	ERb SRC1 inh	HIV Rev-RRE inh	sEH inh
O=C(CSc1ncnc2c1oc1ccccc12)Nc1cccc(F)c1	370.2*[fluorescence artefact?]	42.3	-25.4	50.2*[fluorescence artefact?]	-2.9	25.1
Cc1ccc(-c2nc3s/c(=C\c4ccco4)c(=O)n3n2)cc1	23.3	95.6*[fluorescence artefact?]	1.5	58.2*	4.5	-1.7
O=C(Nc1ccc2c(c1)nc1n2CCN(Cc2ccccc2)C1)NC1CCCCC1	115.4	0.4	-90.9	-12.7	5.2	90.9*
COc1cc(S(=O)(=O)Nc2c(C)cc(C)cc2C)ccc1Cl	90.6	-1.2	7.3	63.4*[fluorescence artefact?]	15.3	-5.3
CCOC(=O)Cc1csc(NC(=O)CCCN2C(=O)c3ccccc3C2=O)n1	109.5	2.6	3.4	-12.9	-0.1	-3.6
COc1cccc(C(=O)Nc2ccc(-c3nc4ccccc4o3)c(O)c2)c1	150.4	59.8*[fluorescence artefact?]	.	35.9	12.9	.
O=C(NCc1ccc2c(c1)OCO2)C1CCC(CNc2c(N3CCCC3)c(=O)c2=O)CC1 (configuration not stated)	115.6	-3.2	.	-8.5	.	.
CCOc1cccc(C(=O)Nc2cccc(-c3nnc(-c4ccc(C)cc4)o3)c2)c1	158.4	68.2*[fluorescence artefact?]	1.1	59.8*[fluorescence artefact?]	4.8	-6.7
CCOCCCNC(=O)C1CCN(S(=O)(=O)c2c(C)noc2/C=C\c2ccc(OC)cc2)CC1	106.9	-7.0	-28.9	-6.2	1.6	31.2
O=C(CSc1ncccc1-c1nc2ccccc2[nH]1)N1CCN(c2ccccc2F)CC1	223.4*	-8.9	1.2	4.1	9.1	-2.5
CCc1c(C)nc(SCC(=O)c2cccs2)c(C#N)c1C	137.8	19.4	16.4	52.9*	14.7	-23.2
CCOc1ccc2cc(/C=C/C(=O)c3ccco3)c(Cl)nc2c1	77.4	17.1	2.3	15.3	52.7*	-6.0
O=C(CCc1ccc(S(=O)(=O)N2CCOCC2)cc1)NCCCN1CCCC1=O	93.8	22.0	7.1	57.9*[fluorescence artefact?]	4.7	-7.9
CCCCCC(=O)Nc1ccc2oc(-c3cncc(Br)c3)nc2c1	92.2	23.8	-81.9	13.9	3.5	82.4*
CCC(C)(C)NC(=O)C(OC(=O)c1ccco1)c1ccccc1OC (configuration not stated)	109.3	6.0	4.9	-6.8	5.0	-7.0
COc1ccccc1NS(=O)(=O)c1cc([N+](=O)[O-])ccc1N/N=C/c1c[nH]c2ccccc12	.	.	3.0	.	63.9*[fluorescence artefact?]	-5.1
C[N+]12CCC(CC1)C(OC(=O)C(O)(c1ccccc1)c1ccccc1)C2 (configuration not stated)	.	.	.	3.1	.	.
Cn1cc(C2NC(=O)c3c(sc4c3CCCC4)N2)c2ccccc21 (configuration not stated)	74.1	10.8	.	21.6	.	.
CC(=O)Nc1ccc(S(=O)(=O)Nc2nc3ccccc3nc2Sc2nncn2C)cc1	104.5	-4.8	4.4	4.5	31.1	-3.1
COC(=O)Cn1c(=NC(=O)C2CC2)sc2c(C)cc(C)cc21	133.7	54.8*[fluorescence artefact?]	-7.3	-6.3	6.4	6.5
COc1cc(S(=O)(=O)Nc2ccccc2C)ccc1Cl	86.2	-2.3	-2.5	-6.5	7.7	0.3
Cc1cc(C)cc(NC(=O)N2CCC(c3nc4ccccc4o3)CC2)c1	680.4*[fluorescence artefact?]	3.3	-17.3	-2.4	12.8	18.5
Cc1cccc(Nc2nc3c(c(=O)n(C)c(=O)n3C)n2CC(O)CO)c1 (configuration not stated)	114.2	-1.7	2.2	-2.2	6.6	-4.2
